Data from ChEMBL document CHEMBL2417539, “1-substituted (Dibenzo[b,d]thiophen-4-yl)-2-morpholino-4H-chromen-4-ones endowed with dual DNA-PK/PI3-K inhibitory activity” (J Med Chem, 2013).
Values after ≈ are worked out from the molar mass of the structure shown.

Tests used:
[1] = biological target: T1, DNA-dependent protein kinase catalytic subunit (Homo sapiens, UniProt P78527); assay: Inhibition of DNA-PK autophosphorylation at S2056 in human HeLa cells; assay type: cell-based
[2] = Fraction unbound in human Plasma; assay type: ADME, cell-free
[3] = biological target: T1, DNA-dependent protein kinase catalytic subunit; assay: Inhibition of human DNA-PK using GST-tagged p53N66 as substrate after 1 hr by ELISA-based chemiluminiscence assay
[4] = Lipophilicity, log D of the compound; assay type: physicochemical; conditions: octanol/water
[5] = Aqueous solubility of the compound at pH 7.4; assay type: physicochemical; conditions: buffer
[6] = biological target: T2, Phosphatidylinositol 4,5-bisphosphate 3-kinase catalytic subunit delta isoform (Homo sapiens, UniProt O00329); assay: Inhibition of PI-3K delta (unknown origin)
T2 sequence (O00329 whole entry): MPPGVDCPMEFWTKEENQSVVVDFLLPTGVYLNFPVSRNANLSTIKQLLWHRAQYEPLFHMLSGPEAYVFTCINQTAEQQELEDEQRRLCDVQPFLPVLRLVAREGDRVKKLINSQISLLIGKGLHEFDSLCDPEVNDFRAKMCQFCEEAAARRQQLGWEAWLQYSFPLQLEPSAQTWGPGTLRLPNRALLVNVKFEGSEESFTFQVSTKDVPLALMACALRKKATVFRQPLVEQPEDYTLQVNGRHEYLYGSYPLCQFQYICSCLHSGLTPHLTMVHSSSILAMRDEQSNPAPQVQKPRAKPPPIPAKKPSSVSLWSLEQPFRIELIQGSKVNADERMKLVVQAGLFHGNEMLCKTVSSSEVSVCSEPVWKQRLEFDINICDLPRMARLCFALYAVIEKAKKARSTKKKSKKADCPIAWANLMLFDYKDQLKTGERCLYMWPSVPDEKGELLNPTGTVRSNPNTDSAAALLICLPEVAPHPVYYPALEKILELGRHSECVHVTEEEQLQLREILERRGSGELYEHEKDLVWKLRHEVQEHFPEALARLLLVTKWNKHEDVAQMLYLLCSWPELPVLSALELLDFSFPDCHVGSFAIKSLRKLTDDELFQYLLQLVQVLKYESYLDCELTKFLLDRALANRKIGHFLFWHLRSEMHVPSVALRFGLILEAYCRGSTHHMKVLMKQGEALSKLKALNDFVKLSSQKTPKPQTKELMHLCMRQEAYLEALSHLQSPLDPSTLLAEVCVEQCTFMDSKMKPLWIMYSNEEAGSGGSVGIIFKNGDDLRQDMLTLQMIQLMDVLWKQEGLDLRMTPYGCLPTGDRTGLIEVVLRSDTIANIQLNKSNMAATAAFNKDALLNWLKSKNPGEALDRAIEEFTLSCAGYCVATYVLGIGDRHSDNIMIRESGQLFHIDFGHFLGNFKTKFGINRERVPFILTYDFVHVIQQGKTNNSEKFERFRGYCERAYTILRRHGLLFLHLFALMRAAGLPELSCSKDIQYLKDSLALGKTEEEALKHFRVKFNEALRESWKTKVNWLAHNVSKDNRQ

[7] = biological target: Phosphatidylinositol 4,5-bisphosphate 3-kinase catalytic subunit gamma isoform (Homo sapiens, UniProt P48736); assay: Inhibition of PI-3K gamma (unknown origin)
[8] = biological target: Phosphatidylinositol 4,5-bisphosphate 3-kinase catalytic subunit beta isoform (Homo sapiens, UniProt P42338); assay: Inhibition of PI-3K beta (unknown origin)
[9] = biological target: Serine/threonine-protein kinase mTOR (Homo sapiens, UniProt P42345); assay: Inhibition of mTOR (unknown origin)
[10] = biological target: Serine/threonine-protein kinase ATR (Homo sapiens, UniProt Q13535); assay: Inhibition of ATR (unknown origin)
[11] = biological target: Serine-protein kinase ATM (Homo sapiens, UniProt Q13315); assay: Inhibition of ATM (unknown origin)
[12] = biological target: Voltage-gated inwardly rectifying potassium channel KCNH2 (Homo sapiens, UniProt Q12809); assay: Inhibition of human ERG expressed in cisapride treated CHO cells by Ion Works assay
HeLa [13] = assay: Antiproliferative activity against human HeLa cells assessed as cell survival ratio at 0.1 uM treated 1 hr before 2Gy ionizing radiation measured after 6 to 8 days by DMR clonogenic assay; assay type: functional
In short: (§1)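 HeLa cells seeded in 6-well dishes, incubated overnight at 37 °C/5% CO2, pre-treated 1 h with vehicle or inhibitor (0.1 or 0.5 μM), then given 2 Gy X-ray IR and held overnight. Medium then replaced without compound and culture continued 6-8 days. Colonies Giemsa-stained and counted automatically. DMR = % survival (vehicle, 2 Gy) / % survival (compound, 2 Gy).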

HeLa [14] = assay: Antiproliferative activity against human HeLa cells assessed as cell survival ratio at 0.5 uM treated 1 hr before 2Gy ionizing radiation measured after 6 to 8 days by DMR clonogenic assay; assay type: functional; in short: as §1
[15] = biological target: T1, DNA-dependent protein kinase catalytic subunit; assay: Inhibition of DNA-PK (unknown origin)
Cytochrome P450 1A2 = biological target: T3, Cytochrome P450 1A2 (Homo sapiens, UniProt P05177); assay: Inhibition of CYP1A2 (unknown origin); assay type: ADME
T3 sequence (P05177 whole entry): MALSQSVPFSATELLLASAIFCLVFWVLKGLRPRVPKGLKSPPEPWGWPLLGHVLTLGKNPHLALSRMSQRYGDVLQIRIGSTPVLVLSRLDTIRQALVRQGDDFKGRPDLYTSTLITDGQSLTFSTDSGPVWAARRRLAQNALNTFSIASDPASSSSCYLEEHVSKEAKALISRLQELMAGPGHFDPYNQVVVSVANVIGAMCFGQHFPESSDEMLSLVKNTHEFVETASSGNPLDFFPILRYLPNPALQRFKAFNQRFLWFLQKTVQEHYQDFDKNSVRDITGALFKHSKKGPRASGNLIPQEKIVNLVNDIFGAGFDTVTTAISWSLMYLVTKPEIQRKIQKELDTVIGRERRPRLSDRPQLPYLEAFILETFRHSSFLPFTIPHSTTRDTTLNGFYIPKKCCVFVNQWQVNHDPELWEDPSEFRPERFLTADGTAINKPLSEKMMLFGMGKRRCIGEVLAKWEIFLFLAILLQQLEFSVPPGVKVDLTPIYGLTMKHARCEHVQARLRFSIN

Cytochrome P450 2C19 = Cytochrome P450 2C19 (Homo sapiens, UniProt P33261); assay: Inhibition of CYP2C19 (unknown origin); assay type: ADME
Chain of Cytochrome P450 2C19 (P33261 whole entry): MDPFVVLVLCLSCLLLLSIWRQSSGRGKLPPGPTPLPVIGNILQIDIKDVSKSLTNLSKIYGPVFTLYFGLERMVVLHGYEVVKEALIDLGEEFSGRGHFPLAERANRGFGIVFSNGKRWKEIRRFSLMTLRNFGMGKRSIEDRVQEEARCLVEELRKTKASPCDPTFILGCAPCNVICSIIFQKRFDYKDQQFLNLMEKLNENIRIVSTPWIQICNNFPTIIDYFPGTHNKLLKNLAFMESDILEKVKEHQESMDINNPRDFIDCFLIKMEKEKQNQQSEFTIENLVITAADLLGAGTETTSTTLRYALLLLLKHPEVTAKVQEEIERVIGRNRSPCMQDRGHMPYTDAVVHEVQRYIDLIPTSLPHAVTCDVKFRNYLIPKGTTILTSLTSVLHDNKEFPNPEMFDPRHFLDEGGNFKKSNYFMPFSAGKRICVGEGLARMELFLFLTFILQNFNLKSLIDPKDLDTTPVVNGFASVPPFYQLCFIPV

Cytochrome P450 2D6 = Cytochrome P450 2D6 (Homo sapiens, UniProt P10635); assay: Inhibition of CYP2D6 (unknown origin); assay type: ADME
Cytochrome P450 2C9 = Cytochrome P450 2C9 (Homo sapiens, UniProt P11712); assay: Inhibition of CYP2C9 (unknown origin); assay type: ADME
Chain of Cytochrome P450 2C9 (P11712 whole entry): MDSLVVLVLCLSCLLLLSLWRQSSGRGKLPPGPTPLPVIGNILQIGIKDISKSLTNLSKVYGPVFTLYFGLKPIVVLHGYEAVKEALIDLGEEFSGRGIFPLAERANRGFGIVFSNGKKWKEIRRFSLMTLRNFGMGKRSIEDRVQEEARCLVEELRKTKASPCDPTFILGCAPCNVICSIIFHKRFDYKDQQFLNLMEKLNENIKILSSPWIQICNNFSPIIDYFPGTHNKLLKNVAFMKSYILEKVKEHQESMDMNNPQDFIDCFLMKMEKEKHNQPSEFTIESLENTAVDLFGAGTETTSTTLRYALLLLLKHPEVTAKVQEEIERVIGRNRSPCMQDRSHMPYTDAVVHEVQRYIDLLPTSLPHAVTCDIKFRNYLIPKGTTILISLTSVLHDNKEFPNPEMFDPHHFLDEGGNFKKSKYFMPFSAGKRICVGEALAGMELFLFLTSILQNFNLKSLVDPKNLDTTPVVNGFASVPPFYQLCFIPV

Cytochrome P450 3A4 = Cytochrome P450 3A4 (Homo sapiens, UniProt P08684); assay: Inhibition of CYP3A4 (unknown origin); assay type: ADME

T1 sequence (P78527 whole entry): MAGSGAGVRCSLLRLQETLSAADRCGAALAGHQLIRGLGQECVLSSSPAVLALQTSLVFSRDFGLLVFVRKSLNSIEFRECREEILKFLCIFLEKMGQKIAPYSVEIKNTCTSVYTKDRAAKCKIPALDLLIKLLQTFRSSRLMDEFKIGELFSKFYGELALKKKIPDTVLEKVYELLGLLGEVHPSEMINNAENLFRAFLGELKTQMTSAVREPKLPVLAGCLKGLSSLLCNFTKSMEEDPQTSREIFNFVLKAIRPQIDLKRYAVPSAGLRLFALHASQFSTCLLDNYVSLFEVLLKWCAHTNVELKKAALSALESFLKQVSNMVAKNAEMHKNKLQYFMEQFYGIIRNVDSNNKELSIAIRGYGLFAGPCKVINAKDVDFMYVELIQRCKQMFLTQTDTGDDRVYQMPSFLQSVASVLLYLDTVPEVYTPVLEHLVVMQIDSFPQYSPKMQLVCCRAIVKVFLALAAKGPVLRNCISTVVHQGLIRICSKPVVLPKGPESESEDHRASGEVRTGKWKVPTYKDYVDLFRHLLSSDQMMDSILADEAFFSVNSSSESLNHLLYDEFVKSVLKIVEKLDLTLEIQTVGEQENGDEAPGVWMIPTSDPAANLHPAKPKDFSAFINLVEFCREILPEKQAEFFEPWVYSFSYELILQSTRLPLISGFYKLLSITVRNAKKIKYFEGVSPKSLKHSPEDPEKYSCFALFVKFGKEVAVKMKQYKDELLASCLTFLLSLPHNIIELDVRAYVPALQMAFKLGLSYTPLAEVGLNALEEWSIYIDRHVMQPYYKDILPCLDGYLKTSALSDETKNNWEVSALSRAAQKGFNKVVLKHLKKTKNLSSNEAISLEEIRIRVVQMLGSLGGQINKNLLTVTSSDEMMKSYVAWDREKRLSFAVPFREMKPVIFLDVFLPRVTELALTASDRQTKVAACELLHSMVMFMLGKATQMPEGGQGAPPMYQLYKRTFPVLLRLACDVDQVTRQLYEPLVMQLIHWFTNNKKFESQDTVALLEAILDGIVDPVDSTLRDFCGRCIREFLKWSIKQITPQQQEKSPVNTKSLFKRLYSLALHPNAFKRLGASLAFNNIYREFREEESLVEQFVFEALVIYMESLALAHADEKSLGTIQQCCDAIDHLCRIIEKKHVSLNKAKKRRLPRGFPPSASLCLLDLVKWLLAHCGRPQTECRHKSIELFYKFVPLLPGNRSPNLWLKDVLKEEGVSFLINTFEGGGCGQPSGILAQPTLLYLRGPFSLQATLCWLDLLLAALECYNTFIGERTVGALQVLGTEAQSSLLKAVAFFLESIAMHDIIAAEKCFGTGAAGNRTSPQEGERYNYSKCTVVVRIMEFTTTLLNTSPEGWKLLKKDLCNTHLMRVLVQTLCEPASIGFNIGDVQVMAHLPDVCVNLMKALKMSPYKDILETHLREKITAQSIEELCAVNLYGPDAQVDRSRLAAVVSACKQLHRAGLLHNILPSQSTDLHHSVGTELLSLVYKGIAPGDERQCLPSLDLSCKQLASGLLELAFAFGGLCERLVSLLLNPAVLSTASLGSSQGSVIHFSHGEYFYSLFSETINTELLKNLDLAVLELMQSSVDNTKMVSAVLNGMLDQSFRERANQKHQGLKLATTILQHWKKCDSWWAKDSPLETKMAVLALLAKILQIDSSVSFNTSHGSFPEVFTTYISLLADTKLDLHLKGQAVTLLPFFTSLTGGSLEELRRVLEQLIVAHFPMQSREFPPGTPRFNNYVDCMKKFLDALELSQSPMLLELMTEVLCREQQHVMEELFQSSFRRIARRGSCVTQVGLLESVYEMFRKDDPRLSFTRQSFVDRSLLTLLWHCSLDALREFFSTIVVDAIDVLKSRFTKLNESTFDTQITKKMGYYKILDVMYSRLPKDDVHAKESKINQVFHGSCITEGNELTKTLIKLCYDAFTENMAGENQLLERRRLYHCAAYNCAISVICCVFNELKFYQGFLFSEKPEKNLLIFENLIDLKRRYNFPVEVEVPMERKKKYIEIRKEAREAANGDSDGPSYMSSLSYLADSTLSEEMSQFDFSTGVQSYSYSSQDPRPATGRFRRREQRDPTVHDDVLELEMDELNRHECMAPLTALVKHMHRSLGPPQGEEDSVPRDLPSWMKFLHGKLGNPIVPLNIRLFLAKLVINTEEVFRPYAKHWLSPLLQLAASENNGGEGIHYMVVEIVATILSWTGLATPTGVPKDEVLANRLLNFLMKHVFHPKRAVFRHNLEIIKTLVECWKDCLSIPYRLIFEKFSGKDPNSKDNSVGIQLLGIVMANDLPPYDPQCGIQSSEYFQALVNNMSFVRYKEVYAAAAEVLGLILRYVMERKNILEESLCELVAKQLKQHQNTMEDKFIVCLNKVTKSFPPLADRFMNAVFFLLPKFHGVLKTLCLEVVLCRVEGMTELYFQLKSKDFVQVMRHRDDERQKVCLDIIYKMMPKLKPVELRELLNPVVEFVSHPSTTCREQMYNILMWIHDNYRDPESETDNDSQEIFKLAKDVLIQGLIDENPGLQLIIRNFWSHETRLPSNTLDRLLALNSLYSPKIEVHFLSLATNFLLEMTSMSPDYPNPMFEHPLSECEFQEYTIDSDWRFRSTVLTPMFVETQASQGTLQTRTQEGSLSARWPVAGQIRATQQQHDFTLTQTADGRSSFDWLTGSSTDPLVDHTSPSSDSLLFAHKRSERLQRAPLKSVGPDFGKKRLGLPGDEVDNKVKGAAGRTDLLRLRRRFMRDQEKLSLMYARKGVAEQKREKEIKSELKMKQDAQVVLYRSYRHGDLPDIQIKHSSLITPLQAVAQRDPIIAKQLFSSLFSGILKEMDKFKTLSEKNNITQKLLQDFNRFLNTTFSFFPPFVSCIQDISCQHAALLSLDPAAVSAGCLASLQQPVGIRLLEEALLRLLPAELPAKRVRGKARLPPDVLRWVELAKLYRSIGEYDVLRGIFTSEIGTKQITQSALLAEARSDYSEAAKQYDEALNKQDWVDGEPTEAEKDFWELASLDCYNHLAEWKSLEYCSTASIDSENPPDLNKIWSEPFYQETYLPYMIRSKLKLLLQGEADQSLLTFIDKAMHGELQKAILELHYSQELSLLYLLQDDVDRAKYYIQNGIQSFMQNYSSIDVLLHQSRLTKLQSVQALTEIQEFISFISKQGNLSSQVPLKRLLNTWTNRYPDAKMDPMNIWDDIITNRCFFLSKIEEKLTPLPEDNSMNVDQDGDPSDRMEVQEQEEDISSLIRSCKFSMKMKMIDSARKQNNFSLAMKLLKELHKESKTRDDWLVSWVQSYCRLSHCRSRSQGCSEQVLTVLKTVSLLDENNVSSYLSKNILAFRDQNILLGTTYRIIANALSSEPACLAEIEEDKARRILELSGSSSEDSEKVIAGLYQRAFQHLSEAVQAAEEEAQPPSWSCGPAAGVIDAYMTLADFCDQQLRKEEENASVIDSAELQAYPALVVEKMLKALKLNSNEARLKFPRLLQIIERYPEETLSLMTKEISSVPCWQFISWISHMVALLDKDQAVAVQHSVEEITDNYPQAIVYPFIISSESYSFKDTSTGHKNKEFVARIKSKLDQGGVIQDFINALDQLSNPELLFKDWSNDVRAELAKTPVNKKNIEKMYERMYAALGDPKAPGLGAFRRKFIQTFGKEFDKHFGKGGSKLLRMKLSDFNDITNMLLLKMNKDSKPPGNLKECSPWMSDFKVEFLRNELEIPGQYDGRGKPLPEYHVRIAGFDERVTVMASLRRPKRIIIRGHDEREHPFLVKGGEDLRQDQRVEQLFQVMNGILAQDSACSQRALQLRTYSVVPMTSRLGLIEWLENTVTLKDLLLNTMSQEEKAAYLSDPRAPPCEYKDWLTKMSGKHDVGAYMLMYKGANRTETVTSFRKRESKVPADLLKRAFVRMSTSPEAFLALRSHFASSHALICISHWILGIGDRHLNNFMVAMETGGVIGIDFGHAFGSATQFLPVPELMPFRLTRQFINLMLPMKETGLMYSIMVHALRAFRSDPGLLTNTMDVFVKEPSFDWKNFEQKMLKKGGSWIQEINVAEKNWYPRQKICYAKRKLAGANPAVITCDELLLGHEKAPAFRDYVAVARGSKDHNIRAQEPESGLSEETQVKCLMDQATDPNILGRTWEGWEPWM

| Structure (SMILES) | IC50 [3] [nM] | Ratio (HeLa [13]) | Ratio (HeLa [14]) | also measured |
| --- | --- | --- | --- | --- |
| CC(=O)N1CCN(CCOc2ccc(-c3cccc4c(=O)cc(N5CCOCC5)oc34)c3sc4ccccc4c23)CC1 | 2 | – | – | EC50 [1]: 166 nM; fraction unbound [2]: 0.0049 |
| O=c1cc(N2CCOCC2)oc2c(-c3cccc4c3sc3ccccc34)cccc12 | 42 | 2.2 | 2.8 | logD [4]: > 4.3; solubility [5]: < 0.2 µM; IC50 [6]: 30 nM; IC50 [7]: 220 nM; IC50 [8]: 16 nM; IC50 [9]: 2400 nM; IC50 [10]: > 10000 nM; IC50 [11]: > 10000 nM; EC50 [1]: 212 nM; IC50 [12]: 14000 nM; fraction unbound [2]: 0.0004; IC50 [15]: 40 nM |
| CN1CCN(CC(=O)Nc2ccc(-c3cccc4c(=O)cc(N5CCOCC5)oc34)c3sc4ccccc4c23)CC1 | 12 | 2.4 | 7.4 | logD [4]: 3; solubility [5]: 5 µM (≈ 2.84 µg/mL); EC50 [1]: 426 nM; IC50 (Cytochrome P450 1A2): > 10000 nM; IC50 (Cytochrome P450 2C19): > 10000 nM; IC50 (Cytochrome P450 2D6): > 10000 nM; IC50 (Cytochrome P450 2C9): > 10000 nM; IC50 [12]: > 10000 nM; IC50 (Cytochrome P450 3A4): > 10000 nM; fraction unbound [2]: 0.036 |
| O=c1cc(N2CCOCC2)oc2c(-c3ccccc3)cccc12 [LY-294002] | – | – | – | IC50 [6]: 220 nM; IC50 [9]: 2800 nM; IC50 [10]: > 10000 nM; IC50 [11]: > 10000 nM |
| O=C(CN1CCN(CCO)CC1)Nc1ccc(-c2cccc3c(=O)cc(N4CCOCC4)oc23)c2sc3ccccc3c12 | 5 | 2 | 8.4 | logD [4]: 2.7; solubility [5]: 154 µM (≈ 92.2 µg/mL); EC50 [1]: 109 nM; IC50 (Cytochrome P450 1A2): > 10000 nM; IC50 (Cytochrome P450 2C19): > 10000 nM; IC50 (Cytochrome P450 2D6): > 10000 nM; IC50 (Cytochrome P450 2C9): > 10000 nM; IC50 [12]: > 30000 nM; IC50 (Cytochrome P450 3A4): > 10000 nM; fraction unbound [2]: 0.098 |
| O=c1cc(N2CCOCC2)oc2c(-c3ccc(OCCN4CCCCC4)c4c3sc3ccccc34)cccc12 | 20 | 1.4 | 3.5 | – |
| O=C(CCN(CCO)CCO)Nc1ccc(-c2cccc3c(=O)cc(N4CCOCC4)oc23)c2sc3ccccc3c12 | 26 | 1 | 0.8 | – |
| CC(=O)N1CCN(CC(=O)Nc2ccc(-c3cccc4c(=O)cc(N5CCOCC5)oc34)c3sc4ccccc4c23)CC1 | 5 | 1.4 | 4.8 | – |
| CN1CCCC1CCNCC(=O)Nc1ccc(-c2cccc3c(=O)cc(N4CCOCC4)oc23)c2sc3ccccc3c12 (stereo unspecified) | 43 | 1.1 | 2.4 | – |
| CN1CCCN(CCC(=O)Nc2ccc(-c3cccc4c(=O)cc(N5CCOCC5)oc34)c3sc4ccccc4c23)CC1 | 41 | 1.1 | 2.6 | – |
| O=C(CNCCN1CCNC1=O)Nc1ccc(-c2cccc3c(=O)cc(N4CCOCC4)oc23)c2sc3ccccc3c12 | 7 | 1.2 | 1.2 | – |
| COC(=O)[C@H](CO)NC(=O)COc1ccc(-c2cccc3c(=O)cc(N4CCOCC4)oc23)c2sc3ccccc3c12 | 6 | 1.5 | 6.1 | – |
| CN1CCN(C(=O)COc2ccc(-c3cccc4c(=O)cc(N5CCOCC5)oc34)c3sc4ccccc4c23)CC1 | 29 | 1.1 | 1.8 | – |
| O=C(CCN1CCCCCC1)Nc1ccc(-c2cccc3c(=O)cc(N4CCOCC4)oc23)c2sc3ccccc3c12 | 11 | 3.1 | 8.4 | – |
| NCCNCC(=O)Nc1ccc(-c2cccc3c(=O)cc(N4CCOCC4)oc23)c2sc3ccccc3c12 | 16 | 1.1 | 1.5 | – |
| O=C(CCN1CCCN(CCO)CC1)Nc1ccc(-c2cccc3c(=O)cc(N4CCOCC4)oc23)c2sc3ccccc3c12 | 42 | 1.2 | 1.1 | – |
| CCN1CCCC1CNCC(=O)Nc1ccc(-c2cccc3c(=O)cc(N4CCOCC4)oc23)c2sc3ccccc3c12 (stereo unspecified) | 30 | 1.2 | 5.9 | – |
| O=C(CCNCCN1CCOCC1)Nc1ccc(-c2cccc3c(=O)cc(N4CCOCC4)oc23)c2sc3ccccc3c12 | 6 | 1.3 | 1.9 | – |
| CC(=O)N1CCN(C(=O)COc2ccc(-c3cccc4c(=O)cc(N5CCOCC5)oc34)c3sc4ccccc4c23)CC1 | 16 | 1 | 1.6 | – |
| O=C(CCN1CCOCC1)Nc1ccc(-c2cccc3c(=O)cc(N4CCOCC4)oc23)c2sc3ccccc3c12 | 41 | 2 | 6.1 | – |
| O=C(COc1ccc(-c2cccc3c(=O)cc(N4CCOCC4)oc23)c2sc3ccccc3c12)NCc1ccncc1 | 10 | 1 | 1.1 | – |
